Rows were chosen to be rich in hits. Some 4% of all compounds tested hit in one or more screens of this group.
MPTP inh: mitochondrial permeability transition pore inhibitors, primary screen, biochemical, isolated mouse mitochondria, absorbance | Ca2+ swelling absorbance, 30 min | inhibition, % at 10 µM | actives 1.4% (n = 360,000) | AID 602449, 2012;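 active = inhibition of 50% or more, scaled per plate between neutral and stimulator controls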
GPR7 antagonist: GPR7 receptor antagonists, primary screen, cell-based, fluorescence, single concentration; AID 1861, 2009; actives 1.1% (n = 290,000); GPR7-expressing cells, fluorescence antagonist assay; inhibition, % at 4.4 µM; in the data active = inhibition above about 16%, passing the limit was not always enough;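 note: cells stimulated with the agonist NPW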
Target sequence (P48145 whole entry, looked up): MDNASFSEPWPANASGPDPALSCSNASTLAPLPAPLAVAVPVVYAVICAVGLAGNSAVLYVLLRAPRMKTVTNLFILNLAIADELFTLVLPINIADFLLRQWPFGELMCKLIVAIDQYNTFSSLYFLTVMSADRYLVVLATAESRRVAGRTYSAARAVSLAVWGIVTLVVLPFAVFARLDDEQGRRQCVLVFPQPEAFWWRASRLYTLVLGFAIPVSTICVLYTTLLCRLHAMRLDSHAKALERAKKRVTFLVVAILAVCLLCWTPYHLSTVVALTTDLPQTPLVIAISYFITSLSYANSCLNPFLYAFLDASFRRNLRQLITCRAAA
DAGLB inhibitor: DAGLB lipase inhibitors, primary screen, biochemical, fluorescence, HTS; Diacylglycerol lipase-beta (Homo sapiens), Q8NCG7; HEK293T DAGLB membrane lysate, EnzChek fluorogenic substrate; inhibition, % at 5.17 µM; actives 0.059% (n = 340,000); AID 504411, 2011; in the data active = inhibition above about 34%
TAAR1 antagonist: human TAAR1 antagonists, primary screen, Fluo-8 calcium fluorescence, CHO RD-HGA16 cells; Trace amine-associated receptor 1 (Homo sapiens), Q96RJ0; antagonist; inhibition, % at 3 µM; actives 1.5% (n = 360,000); AID 624466, 2012;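 active = inhibition above a per-plate cutoff, the mean inhibition of test compounds on that plate plus 3 SD, cut at about 49% in these data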
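Test system: hTAAR1-expressing CHO RD-HGA16 cells, Gα16-coupled; Probe or stimulus: EC80 β-phenethylamine stimulus; Compound dosing: single nominal final test compound concentration of 3 µM; Timing: 140 s kinetic read after compound, 140 s after agonist; Signal: Fluo-8 calcium-sensitive fluorescence; Measure: % inhibition of agonist calcium response; Controls: DMSO and EC80 PEA controls.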
TAAR1 ag: human TAAR1 agonists, primary screen, Fluo-8 calcium fluorescence, CHO RD-HGA16 cells | Trace amine-associated receptor 1 (Homo sapiens), Q96RJ0 | vehicle wells 0%, saturating PEA agonist 100% | actives 0.99% (n = 360,000) | activation, % at 3 µM | AID 624467, 2012;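 active = activation above the mean activation of all test compounds in the run plus 3 SD, cut at about 38% in these data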
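Repeats: no replicates (n 1) | Material: CHO-derived RD-HGA16 cells with stable Gα16 and human TAAR1 | Technique: Kinetic Fluo-8 calcium fluorescence | Schedule: 17-24 h seeding, 75 min 37 °C dye, 30 min RT | Evaluation: % activation from peak over basal fluorescence ratio, DMSO-to-PEA scaled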
MPTP counter: fluorescence retest of MPTP screen hits in isolated mitochondria, single concentration | shares compounds with MPTP inh | membrane potential, Rhodamine 123 fluorescence | inhibition, % at 10 µM | actives 78% (n = 5,000) | AID 624504, 2012; in the data active = inhibition above about 22%
MPTP abs DR: mitochondrial permeability transition pore inhibitors, dose response, biochemical, absorbance, uHTS hits | shares compounds with MPTP inh | isolated mitochondria swelling | IC50, µM | actives 58% (n = 780); in the data active = IC50 below about 20 µM
MPTP cs DR: fluorescent counter-screen in isolated mitochondria, dose response, counter-screen for MPTP inhibitor project, biochemical, fluorescence, uHTS hits. shares compounds with MPTP inh. isolated mitochondria counterscreen, fluorescence read-out. IC50, µM. actives 49% (n = 780); in the data active = IC50 below about 80 µM
A number is an active result; 0 = inactive; - = no result shown.

SMILES	MPTP inh	GPR7 antagonist	DAGLB inhibitor	TAAR1 antagonist	TAAR1 ag	MPTP counter	others
O=C(NC1CCCC1)c1cc(COc2ccc3ncccc3c2)on1	94.7	0	0	-	-	93.6
CCCOc1c(OC)cccc1C1CC(=O)Nc2cc3c(cc21)OCO3 (centres undefined)	0	0	0	0	0	-
Oc1c(C=C2N=c3ccccc3=N2)sc(=S)n1C1CCCC1	83	0	0	0	0	50
Cc1cc(C(=O)N/N=C/c2ccc3ccccc3c2)n[nH]1	0	0	0	0	0	-
Oc1ccc(C[C@@H]2CNCCN2CCc2cccc3ccccc23)cc1	84.0	-	0	0	0	0	MPTP abs DR=14.5;MPTP cs DR=0
O=C(C1CCCN(c2ncnc3c2nc2n3CCCCC2)C1)N1CCN(c2ccc(F)cc2)CC1 (centres undefined)	0	0	0	0	0	-
O=C1NC(=Nc2ccc(Cl)cc2)/C(=C/c2ccco2)S1	79	0	0	0	0	56
COc1ccc(CCNCC(=O)Nc2ccc(C)c(S(=O)(=O)N(C)C)c2)cc1	68	0	0	0	0	0	MPTP abs DR=0;MPTP cs DR=74
Fc1nc(F)c(F)c(NCCCNc2c(F)c(F)nc(F)c2F)c1F	92.6	0	0	0	0	94.5
C/C(=N\NC(=O)c1cc(Cl)ccc1O)c1ccc(Br)s1	94	0	0	0	0	0	MPTP abs DR=4.7;MPTP cs DR=<2.5
O=C(CCN1C(=O)/C(=C\c2ccccc2)SC1=S)NNC(=O)c1ccncc1	53	0	-	0	0	0	MPTP abs DR=0;MPTP cs DR=0
CCOC(=O)c1sc2nc(OCc3cccnc3)cc(C)c2c1N	0	-	-	0	0	-
CCOC(=O)c1ccc(N/N=C/c2cc(Br)cc([N+](=O)[O-])c2O)cc1	74	0	0	0	0	21
CN(C)CCCN(C(=O)c1ccc(S(=O)(=O)N2CCc3ccccc3C2)cc1)c1nc2c(F)cc(F)cc2s1	91	-	0	-	-	0
COc1ccccc1CNc1nc(NCc2ccccc2OC)c2sccc2n1	85	-	-	0	0	115
O=C(NCCCN1CCCC1)c1ccc2c(c1)N(Cc1ccccc1)CCS2	0	0	0	0	0	-
CC1(Oc2ccccc2)CCN(Cc2csc3ccccc23)C1 (centres undefined)	0	-	-	0	0	-
COc1ccc(CN2CCC[C@]3(N[C@H](c4ccccc4)[C@@H]4C(=O)N(Cc5ccccc5)C(=O)[C@@H]43)C2=O)cc1	0	-	0	0	0	-
Nc1[nH]c(C(=O)c2ccccc2)c(-c2ccc(Cl)cc2F)c1C(=O)NCCc1c[nH]c2ccccc12	-	-	-	0	0	-
O=C(c1ccc(F)cc1F)N1CCN(c2ncccn2)CC1	0	0	0	0	0	-
CCOC(=O)Cc1csc(NC(=O)Nc2ccc(Cl)cc2)n1	74	0	0	0	0	77
COc1ccc2nc(N3CCCCC3)c(/C=C3\SC(=S)NC3=O)cc2c1	76	0	0	0	0	44
CCN1CCN(C(c2ccc(C(F)(F)F)cc2)c2ccc3cccnc3c2O)CC1 (centres undefined)	0	0	0	0	0	-
Cn1nccc1C(=O)NC1CCCc2c1cnn2-c1ccc(C(C)(C)C)cc1 (centres undefined)	98	0	0	0	0	103
OCCN1CCN(C2Cc3cc(Cl)ccc3Sc3ccc(Cl)cc32)CC1 (centres undefined) (tested in a mixture with another compound)	84.5	0	0	-	-	0
CNCCC=C1c2ccccc2CCc2ccccc21	86	0	0	0	0	0	MPTP abs DR=6;MPTP cs DR=0
Cc1[nH]c2ccccc2c1/C=C(\C#N)C(=O)NCc1ccccc1	0	0	0	0	0	-
O=C(Cc1csc(NC(=O)Nc2ccc(Cl)cc2)n1)NCc1ccccn1	0	-	0	0	0	-

Assay outcomes deposited in PubChem BioAssay by several laboratories.
